# PAD4 inh: PAD4 (human) enzyme inhibition. 0.41% of 330,000 active. inhibition, % at 6.36 µM. recombinant PAD4, RCA probe fluorescence polarization;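 active = percent inhibition above a cutoff equal to the mean of all tested compounds plus 3 SD, cut at about 15% in these data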;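 also: 0% = PAD4 with RCA probe and DMSO and 100% = probe without PAD4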
# TCR-CD3 inh: blocks the human TCR-CD3 interaction; TAMRA-labeled TCR probe fluorescence, biochemical; inhibition, % at 9.4 µM; AID 651800; 0.37% of 360,000 active; in the data active = inhibition above about 19%;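 also: recombinant mutant TCR 2C K166C tagged with TAMRA read by polarization; 0% = receptor in buffer alone and 100% = receptor with positive control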
# SIAE primary: blocks human sialic acid acetylesterase; Q9HAT2; SIAE FP-Rh probe binding, fluorescence polarization; inhibition, % at 9.66 µM; 0.69% of 370,000 active; AID 1053197;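 active = inhibition above a cutoff: mean of compounds within the control limits plus 3 SD of those, cut at about 17% in these data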;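 also: 0% = plate median of compound wells and 100% = probe without SIAE protein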
# HTRA1 inh: blocks human HTRA1 serine peptidase; recombinant HTRA1, FP-rhodamine activity-based probe, fluorescence polarization; AID 504803; 0.5% of 340,000 active; inhibition, % at 5.96 µM; in the data active = inhibition above about 36%;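 also: 0% = enzyme with DMSO and 100% = wells lacking enzyme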
# Target sequence (Q92743 whole entry, looked up): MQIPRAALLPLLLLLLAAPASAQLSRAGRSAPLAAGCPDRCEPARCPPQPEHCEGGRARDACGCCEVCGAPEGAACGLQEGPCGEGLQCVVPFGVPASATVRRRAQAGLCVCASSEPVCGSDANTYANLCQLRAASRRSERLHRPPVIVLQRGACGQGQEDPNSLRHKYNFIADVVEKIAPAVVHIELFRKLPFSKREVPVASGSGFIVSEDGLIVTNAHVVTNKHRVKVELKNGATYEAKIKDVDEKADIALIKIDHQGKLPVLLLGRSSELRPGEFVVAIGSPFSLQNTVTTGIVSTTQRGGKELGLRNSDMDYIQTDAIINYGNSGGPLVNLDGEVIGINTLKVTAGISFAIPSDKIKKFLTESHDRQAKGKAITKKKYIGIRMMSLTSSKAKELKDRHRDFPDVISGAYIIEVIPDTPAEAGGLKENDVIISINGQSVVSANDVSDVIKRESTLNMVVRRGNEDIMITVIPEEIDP
# ABHD4 inh: inhibits mouse alpha/beta hydrolase domain 4; Q8VD66; purified mABHD4, FP-Rh probe fluorescence polarization; inhibition, % at 8.92 µM; 0.54% of 370,000 active; AID 720543;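 active = inhibition exceeding the mean over every tested compound plus 3 SD, cut at about 30% in these data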;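 also: 0% = plate median of compound wells and 100% = S159A mutant with DMSO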
#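 Test system: mouse ABHD4 enzyme, wild type. Reagent: FP-Rh fluorescent activity-based probe, added after compound pre-incubation. Timing: pre-incubation 45 min, probe exposure 60 min, at 25 °C. Technique: FP readout, ex 525 nm / em 598 nm. Benchmarks: high control S159A mutant with DMSO, low control median of compound wells.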
# TDP2 inh: blocks human TDP2 phosphodiesterase activity; recombinant TDP2, T5PNP hydrolysis, p-nitrophenol absorbance 415 nm; 0.34% of 370,000 active; inhibition, % at 12.8 µM; O95551;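 active = inhibition above the mean of all tested compounds plus 3 SD, set per campaign, cut at about 25% in these data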;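 also: 0% = DMSO with enzyme and 100% = buffer with substrate but no TDP2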
#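 Evaluation: % inhibition relative to enzyme-containing and enzyme-free wells. Material: recombinant human TDP2. Benchmarks: enzyme-free and DMSO wells. Timing: enzyme reaction with compound for 2 h at 37 °C. Compound dosing: 12.8 µM only. Measured by: p-Nitrophenol epi absorbance. Reagent: T5PNP substrate at 5 mM, a TopII-DNA adduct mimic. Replication: single well per compound.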
# SIAE confirm: human SIAE inhibition, confirmation. shares compounds with SIAE primary. SIAE FP-Rh activity-based probe, fluorescence polarization. inhibition, % at 9.66 µM. 13% of 2,300 active;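 active = mean inhibition of the replicates above the hit cutoff set in the primary screen, cut at about 17% in these data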;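 also: 0% = SIAE with DMSO and probe and 100% = probe without SIAE; inhibitors lower polarization as more probe stays unbound to SIAE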
# An asterisk follows results filed as active; . = no result shown. Sampled rows, rich in hits. Any-hit rate of the full collection: about 2%.
SMILES,PAD4 inh,TCR-CD3 inh,SIAE primary,HTRA1 inh,ABHD4 inh,TDP2 inh,SIAE confirm
N#Cc1ccccc1OCC(=O)Nc1ccc2c(c1)OCO2,.,-4,-1,-2,3,-3,.
O=C(Cc1ccc(Nc2nc3ccc(Br)cc3[nH]2)cc1)NCCc1cccs1,8,-1,20*,9,16,-8,7
CCN(CC)CCOc1nc(C)nc2c1oc1ccccc12,6,0,18*,-3,0,-4,3
COc1cc(NC2=Nc3cccc4cccc2c34)cc(OC)c1OC,0,2,24*,0,0,-15,9
CCCOc1ccc(N2C(=O)CC(N(CCCO)C(=O)CC)C2=O)cc1 (centres undefined),4,1,0,8,2,1,.
Cc1ccc(S(=O)(=O)Nc2cccc(C(=O)N3CCN(c4ccccc4O)CC3)c2)cc1F,3,-4,21*,-15,4,-17,-4
O=C(CNc1ccc2ccccc2c1)N/N=C/c1cc2ccccc2nc1Cl,-10,0,18*,7,23,17,-10
CCN1CCN(C(=O)c2ccc(N3CC4CC(C3)c3cccc(=O)n3C4)c(NC(=O)c3cc(OC)cc(OC)c3)c2)CC1 (centres undefined),-4,0,27*,-5,7,-1,4
C=CCOc1ccc(CNn2cn[nH]c2=S)cc1OCC,3,4,47*,2,5,-4,-4
CC(C)Cc1nnc(NC(=O)CCC(=O)NCc2ccccc2Cl)s1,-2,6,18*,12,7,16,-3
Cc1cc(C)c2c(=O)n3c(nc2c1)C(Cc1ccccc1)NC(=O)c1cc2ccccc2cc1-3 (centres undefined),.,11,-26,-62,-9,5,.
O=C(CN1CCN(S(=O)(=O)c2ccc3c(c2)OCCO3)CC1)Nc1cccc(F)c1,.,4,19*,-2,2,-7,0
COc1cccc(/C=N/Nc2nc(Nc3ccc([N+](=O)[O-])cc3)nc(N3CCCC3)n2)c1O,-6,-2,19*,.,8,4,-8
CC(C)(C)c1ccc(OCCC(=O)OCC(=O)Nc2cccnc2Cl)cc1,2,5,-3,-3,-4,-6,.
NC(=O)c1cc(S(=O)(=O)NCCc2ccc(S(N)(=O)=O)cc2)cs1,5,-5,7,8,0,-4,.
Cc1ccc(/C=C2\C(=O)NC(=O)N2C)o1,-2,0,19*,-1,2,-14,0
CC(C)(N[C@@H](Cc1ccccc1)C(=O)NCCc1c[nH]c2ccccc12)C(=O)NC1CCCCC1,.,.,3,.,1,-1,.
O=C(CSc1n[nH]c(-c2cccnc2)n1)OC1CCCCC1,-4,-4,18*,-3,-4,5,-3
COc1ccc(/C=N/NC(=O)c2cc3cc(OC)c(OC)cc3[nH]2)cc1,-1,2,5,7,23,-11,.
CCOC(=O)N1CCC(NC(=O)C2CCN(C(=O)N3CC(C)Oc4ccccc43)CC2)CC1 (centres undefined),-1,-6,20*,0,0,3,-5
CCOc1ccc(CCNC(=O)CCCn2c(=O)c3cccn3c3cccnc32)cc1OCC,-6,-3,22*,4,-15,-21,-3
COC(=O)[C@]12C[C@H](CC(=O)NCc3cccc(C(F)(F)F)c3)C(=O)N(Cc3ccccc3)C1=C[C@H](C(C)(C)C)O[C@@H]2C,.,1,27*,.,-3,9,-2
COc1cccc(NC(=O)Nc2nc(-c3ccc(OC)c(OC)c3)cs2)c1,-3,2,34*,3,8,2,-6
COc1ccccc1NC(=S)NCc1ccc(Cl)cc1,0,3,18*,-2,7,13,-1
O=C(c1ccc(Cl)cc1)C1CCN(c2ncnc3sccc23)CC1,.,.,-3,.,-6,1,.
CC1=NN(c2nc3ccccc3[nH]2)C(=O)C1Cc1ccccc1 (centres undefined),1,.,.,.,.,.,.
O=C(Oc1cccc2cccnc12)c1ccco1,-2,-2,3,31,0,3,.
CNC(=S)NCC(O)c1ccc([N+](=O)[O-])cc1 (centres undefined),3,5,-1,4,0,4,.
Cc1c(S(=O)(=O)NC2CCCCC2)c(=O)n(C)c(=O)n1C,-12,2,3,4,11,6,.

# High-throughput results: PubChem BioAssay, The Scripps Research Institute Molecular Screening Center
